Test results: ChEMBL document CHEMBL2331355, “Synthesis, structure activity relationship and mode of action of 3-substitutedphenyl-1-(2,2,8,8-tetramethyl-3,4,9,10-tetrahydro-2H,8H-pyrano[2,3-f]chromen-6-yl)-propenones as novel anticancer agents in human leukaemia HL-60 cells” (Eur J Med Chem, 2013)
The source made the active and inactive calls. The calls are words filed in the database; no cut-off is given here.

Columns and labels:
HL-60 [1] = assay: Cell cycle arrest in human HL60 cells assessed as S phase cells at 5 uM after 24 hrs by PI staining-based flow cytometric analysis (reference value: 49%); type: functional
HL-60 [2] = assay: Growth inhibition of human HL60 cells at 50 uM after 48 hrs by MTT assay; type: functional; conditions: HL-60, 48 h, read-out: GI
In short: (§1)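 Single-concentration MTT screen at 50 µM over 48 h in 96-well plates. Compounds giving >50% inhibition were rescreened at 30 µM. OD read at 570 nm, reference 620 nm. Result expressed as % growth inhibition versus untreated control. Mitomycin C, adriamycin or 5-fluorouracil used as positive controls. Mean ± SD of three independent experiments.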

HL-60 [3] = assay: Induction of apoptosis in human HL60 cells assessed as nuclear blebbing after 24 hrs by Hoechst 33258 staining; type: functional, cell-based
In short: (§2)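 HL-60 cells (1 × 10⁶/2 ml) treated 24 h at 15 and 20 µM, pelleted at 300 g and washed. Stained with Hoechst 33258, then examined under an inverted fluorescence microscope (10×, UV excitation) for nuclear condensation, blebbing and apoptotic bodies.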

HL-60 [4] = assay: Cell cycle arrest in human HL60 cells assessed as S phase cells at 10 uM after 24 hrs by PI staining-based flow cytometric analysis (reference value: 49%); type: functional
HL-60 [5] = assay: Cell cycle arrest in human HL60 cells assessed as accumulation of G0/G1 phase cells at 20 uM after 24 hrs by PI staining-based flow cytometric analysis (reference value: 48%); type: functional
HL-60 [6] = assay: Cell cycle arrest in human HL60 cells assessed as decrease in S phase cells after 24 hrs by PI staining-based flow cytometric analysis; type: functional
MCF7 [7] = assay: Growth inhibition of human MCF7 cells at 30 uM after 48 hrs by MTT assay; type: functional, cell-based; in short: as §1
ASPC1 [8] = assay: Growth inhibition of human AsPC1 cells at 50 uM after 48 hrs by MTT assay; type: functional; conditions: ASPC1, 48 h, read-out: GI; in short: as §1
HL-60 [9] = assay: Cell cycle arrest in human HL60 cells assessed as G2/M phase cells at 20 uM after 24 hrs by PI staining-based flow cytometric analysis (reference value: 3%); type: functional
MCF7 [10] = assay: Growth inhibition of human MCF7 cells at 50 uM after 48 hrs by MTT assay; type: functional; conditions: MCF7, 48 h, read-out: GI; in short: as §1
HL-60 [11] = assay: Cell cycle arrest in human HL60 cells assessed as accumulation of G0/G1 phase cells at 5 uM after 24 hrs by PI staining-based flow cytometric analysis (reference value: 48%); type: functional
HL-60 [12] = assay: Induction of apoptosis in human HL60 cells at 15 uM after 24 hrs by PI-staining based flow cytometric analysis (reference value: 0.7 %); type: functional
HL-60 [13] = assay: Induction of mitochondrial membrane potential loss in human HL60 cells at 15 uM after 24 hrs by rhodamine-123 staining method (reference value: 7%); type: functional
In short: (§3)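 HL-60 cells (1 × 10⁶/2 ml/well) treated 24 h at 15 or 20 µM, then incubated with rhodamine-123 (200 nM) for 40 min. Loss of dye uptake measured by flow cytometry. Camptothecin (4 µM, 6 h) as positive control. Representative of three experiments.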

MDA-MB-435 [14] = assay: Growth inhibition of human MDA-MB-435 cells at 30 uM after 48 hrs by MTT assay; type: functional, cell-based; in short: as §1
PC-3 = assay: Growth inhibition of human PC3 cells at 50 uM after 48 hrs by MTT assay; type: functional; conditions: PC-3, 48 h, read-out: GI; in short: as §1
MDA-MB-435 [15] = assay: Growth inhibition of human MDA-MB-435 cells at 50 uM after 48 hrs by MTT assay; type: functional; conditions: MDA-MB-435, 48 h, read-out: GI; in short: as §1
Caco-2 [16] = assay: Growth inhibition of human Caco2 cells at 50 uM after 48 hrs by MTT assay; type: functional; conditions: Caco-2, 48 h, read-out: GI; in short: as §1
HL-60 [17] = assay: Cytotoxicity against human HL60 cells after 24 hrs by MTT assay; type: functional, cell-based; conditions: HL-60, 24 h
In short: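 HL-60 cells exposed 24 h to a range of concentrations, then MTT reduction measured. Untreated control OD taken as 100% viability; IC50 derived from the curve. Mean ± SD, n = 8 wells, three independent experiments.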

HL-60 [18] = assay: Induction of apoptosis in human HL60 cells assessed as nuclear condensation after 24 hrs by Hoechst 33258 staining; type: functional, cell-based; in short: as §2
HL-60 [19] = assay: Induction of apoptosis in human HL60 cells at 10 uM after 24 hrs by PI-staining based flow cytometric analysis (reference value: 0.7 %); type: functional
HL-60 [20] = assay: Cell cycle arrest in human HL60 cells assessed as G2/M phase cells at 10 uM after 24 hrs by PI staining-based flow cytometric analysis (reference value: 3%); type: functional
HL-60 [21] = assay: Induction of apoptosis in human HL60 cells at 20 uM after 24 hrs by PI-staining based flow cytometric analysis (reference value: 0.7 %); type: functional
HL-60 [22] = assay: Induction of apoptosis in human HL60 cells assessed as accumulation of sub-G0/G1 phase cells after 24 hrs by PI-staining based flow cytometric analysis; type: functional, cell-based
HL-60 [23] = assay: Induction of mitochondrial membrane potential loss in human HL60 cells at 20 uM after 24 hrs by rhodamine-123 staining method (reference value: 7%); type: functional; in short: as §3
HL-60 [24] = assay: Cell cycle arrest in human HL60 cells assessed as accumulation of G0/G1 phase cells at 10 uM after 24 hrs by PI staining-based flow cytometric analysis (reference value: 48%); type: functional
HL-60 [25] = assay: Cell cycle arrest in human HL60 cells assessed as S phase cells at 20 uM after 24 hrs by PI staining-based flow cytometric analysis (reference value: 49%); type: functional
Caco-2 [26] = assay: Growth inhibition of human Caco2 cells at 30 uM after 48 hrs by MTT assay; type: functional, cell-based; in short: as §1
HL-60 [27] = assay: Induction of apoptosis in human HL60 cells at 5 uM after 24 hrs by PI-staining based flow cytometric analysis (reference value: 0.7 %); type: functional
MIA PaCa-2 [28] = assay: Growth inhibition of human MIAPaCa2 cells at 50 uM after 48 hrs by MTT assay; type: functional; conditions: MIA PaCa-2, 48 h, read-out: GI; in short: as §1
MIA PaCa-2 [29] = assay: Growth inhibition of human MIAPaCa2 cells at 30 uM after 48 hrs by MTT assay; type: functional, cell-based; in short: as §1
HL-60 [30] = assay: Cell cycle arrest in human HL60 cells assessed as accumulation of G0/G1 phase cells after 24 hrs by PI staining-based flow cytometric analysis; type: functional
ASPC1 [31] = assay: Growth inhibition of human AsPC1 cells at 30 uM after 48 hrs by MTT assay; type: functional, cell-based; in short: as §1
HL-60 [32] = assay: Growth inhibition of human HL60 cells at 30 uM after 48 hrs by MTT assay; type: functional, cell-based; in short: as §1
Caco-2 [33] = assay: Cytotoxicity against human Caco2 cells after 48 hrs by MTT assay; type: functional, cell-based; conditions: Caco-2, 48 h
In short: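 MTT assay in 96-well plates, 48 h exposure across 1–100 µM. OD read at 570 nm against a 620 nm reference. Untreated control OD taken as 100% viability. IC50 derived from the concentration–response curves. Mean ± SD, n = 8 wells, from three independent experiments.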

CC1(C)CCc2cc(C(=O)/C=C/c3cccc([N+](=O)[O-])c3)c3c(c2O1)CCC(C)(C)O3
Activity (HL-60 [1]): 48%
inhibition of growth at 50 µM (HL-60 [2]): 92%
Activity (HL-60 [3]): Dose-dependent effect
Activity (HL-60 [4]): 42%
Activity (HL-60 [5]): 86%
Activity (HL-60 [6]): Dose-dependent effect
growth inhibition (GI) (MCF7 [7]): Active
inhibition of growth at 50 µM (ASPC1 [8]): 48%
Activity (HL-60 [9]): 3%
inhibition of growth at 50 µM (MCF7 [10]): 89%
Activity (HL-60 [11]): 46%
Activity (HL-60 [12]): 30%
Activity (HL-60 [13]): 44%
growth inhibition (GI) (MDA-MB-435 [14]): Active
inhibition of growth at 50 µM (PC-3): 72%
inhibition of growth at 50 µM (MDA-MB-435 [15]): 88%
inhibition of growth at 50 µM (Caco-2 [16]): 93%
IC50 (HL-60 [17]): 25 µM
Activity (HL-60 [18]): Dose-dependent effect
Activity (HL-60 [19]): 13%
Activity (HL-60 [20]): 4%
Activity (HL-60 [21]): 58%
Activity (HL-60 [22]): Dose-dependent effect
Activity (HL-60 [23]): 48%
Activity (HL-60 [24]): 54%
Activity (HL-60 [25]): 11%
growth inhibition (GI) (Caco-2 [26]): Active
Activity (HL-60 [27]): 3%
inhibition of growth at 50 µM (MIA PaCa-2 [28]): 80%
growth inhibition (GI) (MIA PaCa-2 [29]): Active
Activity (HL-60 [30]): Dose-dependent effect
growth inhibition (GI) (ASPC1 [31]): Active
growth inhibition (GI) (HL-60 [32]): Active
IC50 (Caco-2 [33]): 16 µM

CC1(C)CCc2cc(C(=O)/C=C/c3ccc([N+](=O)[O-])cc3)c3c(c2O1)CCC(C)(C)O3
Activity (HL-60 [1]): 47%
inhibition of growth at 50 µM (HL-60 [2]): 91%
Activity (HL-60 [3]): Dose-dependent effect
Activity (HL-60 [4]): 44%
Activity (HL-60 [5]): 59%
Activity (HL-60 [6]): Dose-dependent effect
growth inhibition (GI) (MCF7 [7]): Active
inhibition of growth at 50 µM (ASPC1 [8]): 27%
Activity (HL-60 [9]): 4%
inhibition of growth at 50 µM (MCF7 [10]): 52%
Activity (HL-60 [11]): 44%
Activity (HL-60 [12]): 14%
Activity (HL-60 [13]): 52%
growth inhibition (GI) (MDA-MB-435 [14]): Active
inhibition of growth at 50 µM (PC-3): 61%
inhibition of growth at 50 µM (MDA-MB-435 [15]): 78%
inhibition of growth at 50 µM (Caco-2 [16]): 73%
IC50 (HL-60 [17]): 23 µM
Activity (HL-60 [18]): Dose-dependent effect
Activity (HL-60 [19]): 14%
Activity (HL-60 [20]): 4%
Activity (HL-60 [21]): 32%
Activity (HL-60 [22]): Dose-dependent effect
Activity (HL-60 [23]): 56%
Activity (HL-60 [24]): 52%
Activity (HL-60 [25]): 37%
growth inhibition (GI) (Caco-2 [26]): Active
Activity (HL-60 [27]): 3%
inhibition of growth at 50 µM (MIA PaCa-2 [28]): 74%
growth inhibition (GI) (MIA PaCa-2 [29]): Active
Activity (HL-60 [30]): Dose-dependent effect
growth inhibition (GI) (ASPC1 [31]): Active
growth inhibition (GI) (HL-60 [32]): Active
IC50 (Caco-2 [33]): 28 µM
